Many of the other results were omitted from the sample, so hits are more common in it than they were.
Insulin prom act: TRM-6 insulin promoter activation; AID 1296; hit rate 0.81% among 130,000; activation, % at 2 µM; TRM-6 cells, insulin promoter eGFP reporter, imaging; plate-scaled: unstimulated 0, stimulated control 100;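 active = activation at 2 µM above a set limit, confirmed on inspection of the cell images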;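 note: share of cells whose green reporter signal exceeds an intensity cutoff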
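System: human fetal islet-derived TRM-6 cells with tamoxifen-inducible insulin promoter–eGFP reporter; input: seeding density of 1,000 cells per well; buffer or medium: Low-glucose (5.5 mM) medium with tamoxifen; incubation: compound exposure 48 h, 37 °C; measured by: high-content imaging of fixed cells with Hoechst nuclear stain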
Each line names hits and unclear results; the compound was inactive in the other large screens.

CN(CC(=O)Nc1ccc(S(=O)(=O)N2CCCC2)cc1)CC(=O)Nc1cccc(F)c1	Insulin prom act 220.0
Cc1c(NS(=O)(=O)c2ccc(Br)s2)c(=O)n(-c2ccccc2)n1C	none
CCN(c1ccc(N=Cc2c(O)n(Cc3ccc(OC)cc3)c(=O)c3ccccc23)cc1)C(C)C	Insulin prom act 471
Cc1ccccc1OCc1n[nH]c(=S)n1Cc1ccccc1	none
CCn1c(CC(=O)Nc2ccc(C)c(Cl)c2)nnc1SCC(=O)Nc1nc(C)cs1	Insulin prom act 450
CS(=O)(=O)n1nc(-c2ccc(Cl)cc2)nc1SCc1ccccc1	none
Cc1cc(=O)[nH]c(-c2cccnc2)n1	none
CCOC(=O)C1=C(c2ccccc2)OC(N)=C(C#N)C1c1cccnc1 (centres undefined)	none
O=C(NCc1nnc(SCC(=O)N2CCOCC2)o1)c1c(F)cccc1Cl	none
COc1ccc(N2CCN(C(CNC(=O)C(C)(C)C)c3cccnc3)CC2)cc1 (centres undefined)	none
COc1ccc(S(=O)(=O)N2CCN(CC(=O)Nc3cccc(F)c3)CC2)cc1	none
O=C(Nc1ccc(Oc2cccnc2)cc1)c1ccccc1F	none
C=CCn1c(COc2cccc3cccnc23)nnc1SCC(=O)O	none
CC(C)[C@H](NC(N)=O)C(=O)NCCc1ccc(Cl)cc1Cl	none
Cc1ccc(CSCCNC(=O)/C=C/c2ccc(Cl)cc2)cc1	none
O=C(c1cccc(NS(=O)(=O)c2cccc([N+](=O)[O-])c2)c1)N1CCOCC1	none
CCOc1ccc(CC(=O)Nc2ccc(NC(=O)c3ccco3)cc2)cc1OCC	Insulin prom act 100
CCN(CC)C(=O)CSc1nnc(COc2cccc(C)c2)n1C	none
CCC(C)(C)NC(=O)C(c1cccn1C)N(C(=O)Cn1nnc2ccccc21)c1ccc(OC)cc1 (centres undefined)	Insulin prom act 150
Cc1cc(C)c(S(=O)(=O)N2CCOC2CNC(=O)C(=O)NCCc2c[nH]c3ccccc23)c(C)c1 (centres undefined)	Insulin prom act 310
Cc1nn(-c2ccccc2)c(Cl)c1CN(C(=O)CCl)c1ccc(Cl)cc1	none
CCOC(=O)C1=C(N)Oc2ccc3ccccc3c2C1c1cccnc1 (centres undefined)	Insulin prom act 564
COc1cccc(C(=O)Nc2nnc(-c3cccs3)s2)c1	none
CCOc1ccccc1C(=O)N1c2ccccc2Sc2ccccc21	Insulin prom act 100.0
COc1cccc2c1C(=O)c1c(O)c3c(c(O)c1C2=O)C[C@@](O)(C(=O)CO)C[C@@H]3O[C@H]1C[C@H](N)[C@H](O)[C@H](C)O1	Insulin prom act 354
COc1cccc2cc(C(C)N(CCCN3CCOCC3)C(=S)Nc3ccc(C)cc3)oc12 (centres undefined)	none
CCC(=O)c1ccc(OCC(=O)NCCc2ccccn2)cc1	none
COc1cccc(NC(=O)CSc2nnc(-c3ccoc3C)n2CC2CCCO2)c1 (centres undefined)	none
CC1CCN(C(=O)CSc2nncn2C)CC1	none
CCn1c(CC(=O)Nc2ccc(C)cc2)nnc1SCC(=O)N1CCN(c2ccccc2)CC1	none
O=c1c2ccccc2c(C=NCCCN2CCOCC2)c(O)n1Cc1ccccc1	none
CC(=O)c1ccc(NC(=O)C(C)NCc2ccccc2Cl)cc1 (centres undefined)	none
CCNc1c(NC(C)=O)c(=O)oc2ccccc12	Insulin prom act 200
O=C(/C=C/c1c(Cl)cccc1Cl)n1cccn1	none
CCC(C(=O)Nc1cc(C(=O)Nc2cc(C)ccn2)ccc1Cl)c1ccccc1 (centres undefined)	none
O=C(Nc1ccc(F)cc1F)c1cc(=O)n(-c2ccccc2)c(=O)[nH]1	none
COc1ccc(NS(=O)(=O)c2ccc(OCC(=O)N3CCOCC3)cc2)cc1	none
O=C(Nc1ccccc1)c1ccc(=O)n(Cc2ccc(F)c(F)c2)c1	none
O=C(NCc1ccco1)C(=O)NCC1OCCCN1S(=O)(=O)c1ccccc1 (centres undefined)	none
COc1cccc(N2CCN(C3CC(=O)N(c4cccc(Cl)c4)C3=O)CC2)c1 (centres undefined)	none
COc1ccc(C(=O)Sc2nncc3ccccc23)cc1	none
COc1cccc(C(=O)Nc2ccc(Cl)c(C(F)(F)F)c2)c1	none
Cc1nnc(SCC(=O)N2CCCCCC2)n(N)c1=O	none
CCOC(=O)c1ccc(Oc2c(C)oc3cc(OS(C)(=O)=O)ccc3c2=O)cc1	none
COc1cc(OC)cc(-c2nnc(SCC(=O)N3CCOCC3)o2)c1	none
CN1CCN(S(=O)(=O)c2ccc(N(C)CC(=O)Nc3ccc(F)cc3)nc2)CC1	none
COC(=O)c1cn(C(=O)c2ccc(Br)o2)c2ccccc12	none
OCCN(Cc1ccccc1)CC1CC2C=CC1C2 (centres undefined)	none
O=C(CCCC(=O)NCC1CCCO1)NCC1CCCO1 (centres undefined)	Insulin prom act 256
CCOc1cccc(N2C(=O)CC(N3CCN(c4ccc(S(=O)(=O)CC)cc4)CC3)C2=O)c1 (centres undefined)	Insulin prom act 80.0
O=C(NCCc1ccccc1)c1cc(=O)c2ccccc2o1	none
CC(C)(CO)NC(=O)C(c1ccccc1)c1ccccc1	Insulin prom act 406.3
COC(=O)C1=C(C)N(C)C(=S)N(C)C1c1cccc(Br)c1 (centres undefined)	none
OCCNc1nc(SCc2ccccc2)nc2sc3c(c12)CCC3	none
COc1ccc(-c2[nH]ncc2C=O)cc1	none
CC(C)CC(=O)NC(=S)Nc1ccc(S(=O)(=O)N2CCN(C)CC2)cc1	none

Assay outcomes (PubChem BioAssay)
